Results pooled from the literature.
Lines come from different studies, so protocols differ.
Cell line: A549

Cc1c(OCC(F)(F)F)ccnc1COc1ccc(NC(=O)Nc2ccc(F)cc2)cc1
IC50 (cell growth or viability; MTT; 72 h): 5.37 µM

C=CC(=O)Nc1cc(Nc2nc(N3CCc4sccc4C3)c3cccnc3n2)c(OC)cc1N(C)C
IC50 (cell growth or viability; MTT): > 50 µM

COC(C)(C)CCC[C@](C)(O)[C@H]1CC[C@]2(C)[C@@H]1[C@H](O)C[C@@H]1[C@@]3(C)CC[C@H](O)C(C)(C)[C@@H]3CC[C@]12C
IC50 (cell growth or viability; MTT; 72 h): 4.88 µM

C=CC(=O)N1CCC[C@@H](n2nc(-c3ccc(Oc4ccccc4)cc3)c3c(N)ncnc32)C1
IC50 (cell growth or viability): > 10 µM

O=C(NC(=S)N1CCCC1)c1ccc2ccccc2c1
IC50 (cell growth or viability; 48 h): 4.22 µM

O=C(Nc1nnc(-c2cc3ccccc3[nH]2)s1)c1cc2c([nH]c3ccccc32)c(-c2ccc(Cl)cc2)n1
IC50 (cell growth or viability; MTT; 72 h): 3.33 µM

O=C(N/N=C/c1cccn1CCN1CCCCC1)Nc1cc2c(Nc3ccc(F)c(Cl)c3)ncnc2cc1O[C@H]1CCOC1
IC50 (cell growth or viability; MTT; 72 h): 3.58 µM

COc1cccc2c1C(=O)c1c(O)c3c(c(O)c1C2=O)C[C@@](O)(C(=O)CO)C[C@@H]3O[C@H]1C[C@H](N)[C@H](O)[C@H](C)O1
IC50 (cell growth or viability; SRB): 0.62 µM

COc1ccc(NC(=O)Nc2ccc(OCc3nccc(OCC(F)(F)F)c3C)cc2)cc1
IC50 (cell growth or viability; MTT; 72 h): 12.5 µM

CC1=C(O)C(=O)C=C2C1=CC=C1[C@@]2(C)CC[C@@]2(C)[C@@H]3C[C@](C)(C(=O)OCCCN4C(=O)C5C=CC=CC5C4=O)CC[C@]3(C)CC[C@]12C (some centres unmarked)
IC50 (cell growth or viability; MTT; 48 h): 3.65 µM

O=C(CN1C(=O)/C(=C/c2ccco2)SC1=S)Nc1ccccc1
IC50 (cell growth or viability; MTT): 14.9 µM

O=C1Nc2ccc(Cl)cc2/C1=N/NC(=O)c1cc2ccccc2[nH]1
IC50 (cell growth or viability): 19.7 µM

COc1cc(/C=C/C(=O)C(=Cc2cccc(OC)c2OC)C(=O)/C=C/c2ccc(O)c(OC)c2)ccc1O
IC50 (colony formation; 9 days): ~0.4 µM

Cc1cc(C)cc(NC(=O)NNC(=O)c2ccc(Nc3nccc(-c4ccccn4)n3)cc2)c1
IC50 (cell growth or viability; MTT; 24 h): > 40 µM

COC(=O)/C=C/C=C/c1ccc2c(c1)OCO2
IC50 (cell growth or viability; SRB): 162 µM

CCN(CC)C/C=N/NC(=O)Nc1cc2c(Nc3ccc(F)c(Cl)c3)ncnc2cc1O[C@H]1CCOC1
IC50 (cell growth or viability; MTT; 72 h): 4.32 µM

CCN(CC)CCNC(=O)c1c(C)[nH]c(/C=C2\C(=O)Nc3ccc(F)cc32)c1C
IC50 (cell growth or viability): 3.06 µM

CN(C)c1ccc2cc(C(=O)N[C@@H](CCCNC(=N)CCl)C(=O)NCc3ccccc3)ccc2c1
IC50 (cell growth or viability; 48 h): 9.7 µM

COc1ccccc1/C=C/CNCC(O)COc1ccncc1 (centres unmarked)
IC50 (cell growth or viability; CCK-8; 72 h): > 100 µM

CCC(=O)Nc1cc(Nc2nc(N3CCc4sccc4C3)c3cccnc3n2)c(OC)cc1N1CCSCC1
IC50 (cell growth or viability; MTT): 7.91 µM

COc1ccccc1/C=C/CNCC(O)COc1ccccc1 (centres unmarked)
IC50 (cell growth or viability; CCK-8; 72 h): 17.4 µM

COc1cc2ncnc(Nc3ccc(F)c(Cl)c3)c2cc1NC(=O)N/N=C/c1cccn1CCCN1CCN(C)CC1
IC50 (cell growth or viability; MTT; 72 h): 3.23 µM

CNC(=O)c1cc(Oc2ccc(NC(=O)Nc3ccc(Cl)c(C(F)(F)F)c3)cc2)ccn1
IC50 (cell growth or viability; MTT; 72 h): 2.12 µM

COc1ccc(NC(=O)NNC(=O)c2cccc(Nc3nccc(-c4cccnc4)n3)c2)c(OC)c1
IC50 (cell growth or viability; MTT; 24 h): > 40 µM

COc1cccc2c1C(=O)c1c(O)c3c(c(O)c1C2=O)C[C@@](O)(C(=O)CO)C[C@@H]3O[C@H]1C[C@H](N)[C@H](O)[C@H](C)O1
IC50 (cell growth or viability; 48 h): 0.56 µM

COc1c(C)c(OC)c2c(c1C)OC(c1ccccc1)CC2=O (centres unmarked)
IC50 (cell growth or viability; SRB; 72 h): > 50 µM

Cc1ccc(-c2nn(-c3ccc(S(C)(=O)=O)cc3)cc2/C=N\N=c2/[nH]c(-c3ccc([N+](=O)[O-])cc3)cs2)cc1
IC50 (cell growth or viability; MTT; 48 h): 57.6 µM

Oc1ncnc2cc(Nc3nc(-c4ccc(Cl)cc4)cs3)ccc12
IC50 (cell growth or viability; MTT): 20.8 µM

COc1ccc(C(=O)O[C@@H]2CN3Cc4c(cc5c(c4OC)OCO5)[C@@]24C=C[C@H](OC)C[C@@H]34)cc1
IC50 (cell growth or viability; WST-1): > 10 µM

COCCCOC(=O)[C@]1(C)CC[C@]2(C)CC[C@]3(C)C4=CC=C5C(=CC(=O)C(O)=C5C)[C@]4(C)CC[C@@]3(C)[C@@H]2C1
IC50 (cell growth or viability; MTT; 48 h): 3.22 µM

C[C@H]1Oc2cc(cnc2N)-c2c(nn(C)c2C#N)CN(C)C(=O)c2ccc(F)cc21
IC50 (cell growth or viability): > 8.4 µM

Brc1ccc(Nc2nc(N/N=C\c3c[nH]c4ccccc34)nc(Nc3ccccc3)n2)cc1
IC50 (cell growth or viability; SRB; 72 h): 11.6 µM

O=C(N/N=C/c1cccn1CCCN1CCOCC1)Nc1cc2c(Nc3ccc(F)c(Cl)c3)ncnc2cc1O[C@H]1CCOC1
IC50 (cell growth or viability; MTT; 72 h): 5.62 µM

COc1ccccc1/C=C/CNCC(O)COc1ccc2ncccc2c1 (centres unmarked)
IC50 (cell growth or viability; CCK-8; 72 h): 44.3 µM

CN1CCN(CCCn2cccc2/C=N/NC(=O)Nc2cc3c(Nc4ccc(F)c(Cl)c4)ncnc3cc2O[C@H]2CCOC2)CC1
IC50 (cell growth or viability; MTT; 72 h): 4.06 µM

Oc1ncnc2cc(Nc3nc(-c4ccc(C(F)(F)F)cc4)cs3)ccc12
IC50 (cell growth or viability; MTT): 14.8 µM

C=CC(=O)Nc1cc(Nc2nc(N3CCOCC3)c3sccc3n2)c(OC)cc1N(C)CCN(C)C
IC50 (cell growth or viability; MTT): > 50 µM

Cc1ccc(C)n1-c1ccc(C(=O)NNC=O)cc1
IC50 (cell growth or viability; MTT; 72 h): 219 µM

C=C(Cl)C(=O)Nc1cc(Nc2nc(N3CCc4sccc4C3)c3sccc3n2)c(OC)cc1N(C)CCN(C)C
IC50 (cell growth or viability; MTT): 1.51 µM

COc1cc2ncnc(Nc3ccc(F)c(Cl)c3)c2cc1NC(=O)N/N=C/c1cccn1CCCN(C)C
IC50 (cell growth or viability; MTT; 72 h): 2 µM

O=C(/N=C1\SCC(=O)N1C1CCCCC1)c1ccc2ccccc2c1
IC50 (cell growth or viability; 48 h): 18.8 µM
